The source made the active and inactive calls. No cut-off for these calls is given here.

This is an account of results in ChEMBL document CHEMBL4052683, “The discovery of benzoxazine sulfonamide inhibitors of NaV1.7: Tools that bridge efficacy and target engagement” (Bioorg Med Chem Lett, 2017).

In data set [1] the target is Sodium channel protein type 9 subunit alpha (Rattus norvegicus, UniProt O08562). Nature of the data set: Inhibition of rat NaV1.7 by cell based whole cell voltage clamp method. In outline:
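PatchXpress electrophysiology was run with a protocol giving about 20% channel inactivation. At least four concentrations at half-log spacing were applied one at a time, with washout, current recovery and holding voltage reset between each. Data were pooled from at least 10 cells, with 2–3 points per concentration, and fitted with a 4-parameter Hill curve to give one IC50.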

Another data set concerns Rattus norvegicus. The experiment in a line: Analgesic activity in Sprague-Dawley rat model of formalin-induced nociception behavior assessed as reduction in formalin-evoked paw flinching at 10 to 100 mg/kg, po. In kind it is functional, organism-based. An outline of the steps:
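Sprague Dawley rats got 10, 30 or 100 mg/kg PO in 30% (w/v) hydroxypropyl β-cyclodextrin, pH 10.0 with KOH. Total phase II formalin-induced flinches were counted. Morphine sulfate 2 mg/kg SC served as control. Unbound plasma levels were measured and compared with the rat NaV1.7 IC50.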

Data set [2] can be described thus: Half life in mouse at 30 mg/kg, po by LC-MS/MS method. To be noted: in vivo. It is filed as ADME, organism-based.
For data set [3], the target named is Histamine H3 receptor (Homo sapiens) (UniProt Q9Y5N1). Nature of the data set: Displacement of [3H]N-alpha-Me-histamine from human recombinant histamine H3 receptor expressed in CHO cells at 10 uM by radioligand displacement assay. In kind it is cell-based. For orientation: In a radioligand displacement assay an active substance lowers the binding of a labelled ligand.
Chain of Histamine H3 receptor (Homo sapiens) (Q9Y5N1 whole entry): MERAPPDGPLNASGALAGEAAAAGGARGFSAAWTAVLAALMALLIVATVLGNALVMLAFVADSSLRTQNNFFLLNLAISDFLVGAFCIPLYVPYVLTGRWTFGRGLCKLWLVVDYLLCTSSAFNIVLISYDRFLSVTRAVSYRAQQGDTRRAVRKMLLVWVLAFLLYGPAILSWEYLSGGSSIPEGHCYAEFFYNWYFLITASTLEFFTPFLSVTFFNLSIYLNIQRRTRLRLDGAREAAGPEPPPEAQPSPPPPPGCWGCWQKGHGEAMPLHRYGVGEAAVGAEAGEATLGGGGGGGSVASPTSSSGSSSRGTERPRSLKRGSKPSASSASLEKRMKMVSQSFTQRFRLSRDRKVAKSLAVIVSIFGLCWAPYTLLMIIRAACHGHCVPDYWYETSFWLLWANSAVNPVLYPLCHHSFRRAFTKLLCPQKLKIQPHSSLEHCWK

In another data set the test system is Mus musculus. Nature of the data set: Analgesic activity in C57BL/6 mouse model of formalin-induced nociception behavior assessed as reduction in formalin-evoked paw lifting/licking at 30 mg/kg, po. It is filed as functional. In outline:
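Male C57BL/6 mice got 30, 60 or 100 mg/kg PO in 30% (w/v) hydroxypropyl β-cyclodextrin in water, pH 10.0 with KOH. Formalin (2%) was injected subcutaneously into the dorsal hind paw, and total phase II paw licking and lifting were scored. Morphine sulfate 3 mg/kg SC served as control. Unbound plasma concentration was divided by the mouse NaV1.7 IC50.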

A short description of data set [4]: AUC (infinity) in mouse at 30 mg/kg, po by LC-MS/MS method. In kind it is ADME, organism-based. Set-up: dose 30 mg/kg, time infinity, route oral. The settings on record: in vivo.

Chain of Sodium channel protein type 9 subunit alpha (O08562 whole entry): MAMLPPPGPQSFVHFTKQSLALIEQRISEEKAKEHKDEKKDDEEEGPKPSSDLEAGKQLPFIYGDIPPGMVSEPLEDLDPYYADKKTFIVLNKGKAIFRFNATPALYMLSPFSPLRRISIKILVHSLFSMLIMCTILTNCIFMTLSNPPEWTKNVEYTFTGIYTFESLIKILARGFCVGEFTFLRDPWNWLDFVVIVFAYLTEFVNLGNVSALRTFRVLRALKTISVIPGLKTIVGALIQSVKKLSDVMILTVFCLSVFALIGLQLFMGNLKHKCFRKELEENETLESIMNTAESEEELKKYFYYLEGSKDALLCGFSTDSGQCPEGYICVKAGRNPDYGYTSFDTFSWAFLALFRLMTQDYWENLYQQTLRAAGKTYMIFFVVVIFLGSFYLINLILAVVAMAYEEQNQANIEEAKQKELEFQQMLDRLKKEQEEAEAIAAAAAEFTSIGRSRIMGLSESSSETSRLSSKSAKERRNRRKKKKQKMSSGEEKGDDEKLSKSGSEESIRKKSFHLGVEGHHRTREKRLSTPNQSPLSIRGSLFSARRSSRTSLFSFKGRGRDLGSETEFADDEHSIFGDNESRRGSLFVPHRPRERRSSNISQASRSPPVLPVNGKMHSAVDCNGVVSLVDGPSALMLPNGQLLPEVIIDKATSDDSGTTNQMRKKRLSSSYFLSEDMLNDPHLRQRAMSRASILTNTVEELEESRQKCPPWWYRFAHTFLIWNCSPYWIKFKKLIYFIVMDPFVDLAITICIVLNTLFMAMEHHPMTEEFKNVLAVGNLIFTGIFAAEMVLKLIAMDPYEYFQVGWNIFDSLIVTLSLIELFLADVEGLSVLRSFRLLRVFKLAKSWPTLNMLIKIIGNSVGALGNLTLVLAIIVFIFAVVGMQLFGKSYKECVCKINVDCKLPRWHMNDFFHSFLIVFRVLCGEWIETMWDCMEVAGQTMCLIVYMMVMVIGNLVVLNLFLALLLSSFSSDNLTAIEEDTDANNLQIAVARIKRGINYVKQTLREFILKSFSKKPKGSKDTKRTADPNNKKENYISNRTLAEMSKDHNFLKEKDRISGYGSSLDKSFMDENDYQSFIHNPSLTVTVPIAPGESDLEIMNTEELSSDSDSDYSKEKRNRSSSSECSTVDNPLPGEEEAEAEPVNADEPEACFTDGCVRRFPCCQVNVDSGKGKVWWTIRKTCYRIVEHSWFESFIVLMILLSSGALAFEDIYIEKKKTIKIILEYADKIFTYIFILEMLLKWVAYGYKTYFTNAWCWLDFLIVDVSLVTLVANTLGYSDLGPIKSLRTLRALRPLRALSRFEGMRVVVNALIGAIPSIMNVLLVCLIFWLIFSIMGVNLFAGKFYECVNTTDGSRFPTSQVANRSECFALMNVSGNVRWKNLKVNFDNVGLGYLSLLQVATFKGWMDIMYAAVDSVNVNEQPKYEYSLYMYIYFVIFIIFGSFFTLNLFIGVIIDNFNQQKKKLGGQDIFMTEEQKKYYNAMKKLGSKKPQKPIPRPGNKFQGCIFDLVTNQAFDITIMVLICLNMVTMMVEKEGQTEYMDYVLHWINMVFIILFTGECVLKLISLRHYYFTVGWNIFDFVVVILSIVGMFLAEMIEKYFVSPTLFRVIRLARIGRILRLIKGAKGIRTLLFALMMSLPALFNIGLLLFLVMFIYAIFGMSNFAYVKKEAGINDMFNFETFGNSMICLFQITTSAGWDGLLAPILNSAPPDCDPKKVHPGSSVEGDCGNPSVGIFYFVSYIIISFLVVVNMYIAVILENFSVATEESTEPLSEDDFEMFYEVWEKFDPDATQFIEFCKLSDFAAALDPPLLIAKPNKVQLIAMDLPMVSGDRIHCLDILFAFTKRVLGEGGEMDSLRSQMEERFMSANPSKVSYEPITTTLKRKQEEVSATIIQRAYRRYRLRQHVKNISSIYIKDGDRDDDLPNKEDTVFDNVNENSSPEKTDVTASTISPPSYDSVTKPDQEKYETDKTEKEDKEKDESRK

Usually IC50 stands for the point on the concentration scale where inhibition reaches its midpoint. In general, half-life refers to how long it takes for the measured level to halve. Higher therefore signals slow loss. As a reminder, the AUC(0-inf) is the area under the concentration-time curve extrapolated to infinity. The compound `N#Cc1cc(C(F)(F)F)ccc1N1CCOc2cc(S(=O)(=O)Nc3nccs3)c(F)cc21` displayed an IC50 in data set [1] of 67 nM. Besides, the inhibition entry in the data set on Rattus norvegicus is “Dose-dependent effect”. In addition, the half-life in data set [2] is 426 min. In data set [3], the inhibition result was “inactive”. Further, the MPE in the data set with Mus musculus stood at 5%. In data set [4], this compound gave a total exposure AUC(0-inf) of 790 µM·h.
